Laboratory results published in ChEMBL document CHEMBL1212781, “VIM-19, a metallo-beta-lactamase with increased carbapenemase activity from Escherichia coli and Klebsiella pneumoniae” (2010).
In brackets after ≈: the same amount, converted by molar mass.

Columns and labels:
Escherichia coli [1] = experiment: microbe, parasite or virus in culture; type: functional; details: TOP10
Escherichia coli [2] = experiment: Antimicrobial activity in Escherichia coli TOP10 strain in presence of 4 ug/ml Tazobactam; type: functional
Outline: (§1)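 MIC by Etest on Mueller-Hinton agar plates at 37°C, with susceptibility interpreted per CLSI guidelines.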

Escherichia coli [3] = experiment: Antimicrobial activity in Escherichia coli TOP10 hourbouring recombinant plasmid VIM-4 by Etest in presence of 4 ug/ml Tazobactam; type: functional
Outline: (§2)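 Recombinant plasmids were carried in the TOP10 cloning host. The N215K variant was made by site-directed mutagenesis using pVIM-1 as PCR template. MIC by Etest on Mueller-Hinton agar at 37°C, with CLSI interpretation.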

Escherichia coli [4] = experiment: Antimicrobial activity in Escherichia coli J53 transconjugate with Escherichia coli DIH-1 expressing natural plasmid containing beta-lactamase VIM-19 in presence of 4 ug/ml Tazobactam; type: functional
Outline: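 Transconjugant came from liquid mating-out at 37°C into azide-resistant J53, selected on agar with amoxicillin (50 μg/ml) plus azide (100 μg/ml). MIC by Etest on Mueller-Hinton agar at 37°C, with CLSI interpretation.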

Escherichia coli [5] = experiment: Antimicrobial activity in Escherichia coli TOP10 hourbouring recombinant plasmid VIM-19 by Etest in presence of 4 ug/ml Tazobactam; type: functional
Outline: as §2

Escherichia coli [6] = experiment: microbe, parasite or virus in culture; type: functional; details: TOP10; remark: listed apart in the source
Klebsiella pneumoniae [7] = experiment: Antimicrobial activity in Klebsiella pneumoniae DIH-2 clinical isolate expressing beta-lactamase VIM-19 by Etest in presence of 4 ug/ml Tazobactam; type: functional
Outline: (§3)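 MICs read by Etest on Mueller-Hinton agar incubated at 37°C. Susceptibility was categorized according to CLSI guidelines. Transconjugants were obtained in E. coli J53 by liquid mating at 37°C, with selection on agar containing amoxicillin (50 μg/ml) and azide (100 μg/ml).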

Escherichia coli [8] = experiment: Antimicrobial activity in Escherichia coli J53 transconjugate with Escherichia coli DIH-1 expressing natural plasmid containing beta-lactamase VIM-19; type: functional
Outline: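 Transconjugants came from liquid mating-out at 37°C with azide-resistant E. coli J53 as recipient, selected on agar with amoxicillin (50 μg/ml) plus azide (100 μg/ml). MICs were then read by Etest on Mueller-Hinton agar at 37°C and interpreted per CLSI.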

Escherichia coli [9] = experiment: Antimicrobial activity in Escherichia coli J53 strain; type: functional
Outline: (§4)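 MICs were determined by Etest on Mueller-Hinton agar plates incubated at 37°C. Susceptibility was interpreted according to CLSI guidelines.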

Escherichia coli [10] = experiment: Antimicrobial activity in Escherichia coli J53 strain in presence of 4 ug/ml Tazobactam; type: functional
Outline: as §1

Escherichia coli [11] = experiment: Antimicrobial activity in Escherichia coli DIH-1 expressing beta-lactamase VIM-19 by Etest; type: functional
Outline: as §3

Escherichia coli [12] = experiment: microbe, parasite or virus in culture; type: functional; details: TOP10; remark: listed apart in the source
Escherichia coli [13] = experiment: microbe, parasite or virus in culture; type: functional; details: TOP10; remark: listed apart in the source
Escherichia coli [14] = experiment: Antimicrobial activity in Escherichia coli TOP10 strain harbouring recombinant plasmid VIM-1 by Etest in presence of 4 ug/ml Tazobactam; type: functional
Outline: as §2

Klebsiella pneumoniae [15] = experiment: Antimicrobial activity in Klebsiella pneumoniae DIH-2 clinical isolate expressing beta-lactamase VIM-19 by Etest; type: functional
Escherichia coli [16] = experiment: Antimicrobial activity in Escherichia coli TOP10 strain; type: functional
Outline: as §4

Escherichia coli [17] = experiment: Antimicrobial activity in Escherichia coli DIH-1 expressing beta-lactamase VIM-19 by Etest in presence of 4 ug/ml Tazobactam; type: functional
Outline: as §3

Escherichia coli [18] = experiment: Antimicrobial activity in Escherichia coli TOP10 harbouring recombinant plasmid VIM-1-N215K by Etest in presence of 4 ug/ml Tazobactam; type: functional
Outline: as §2

[19] = tested on: CO[C@@]1(NC(=O)Cc2cccs2)C(=O)N2C(C(=O)O)=C(COC(N)=O)CS[C@@H]21; experiment: (§5) Ratio of Kcat to Km for beta-lactamase VIM-19 expressed in Escherichia coli TOP10 by spectrophotometry
Outline: (§6)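 Enzyme came from E. coli TOP10 (pVIM-19) grown overnight at 37°C in Trypticase soy broth with amoxicillin (100 μg/ml) and kanamycin (30 μg/ml). The sonicated, cleared extract was purified on Q-Sepharose with a 0–1 M NaCl gradient, in Bis-Tris then cacodylate pH 6.5 buffers.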

[20] = tested on: C[C@@H](O)[C@H]1C(=O)N2C(C(=O)O)=C(S[C@@H]3CN[C@H](C(=O)N(C)C)C3)[C@H](C)[C@H]12; experiment: as §5
Outline: as §6

[21] = tested on: CCN1CCN(C(=O)N[C@@H](C(=O)N[C@@H]2C(=O)N3[C@@H]2SC(C)(C)[C@@H]3C(=O)O)c2ccccc2)C(=O)C1=O; experiment: as §5
Outline: as §6

[22] = tested on: CO/N=C(\C(=O)N[C@@H]1C(=O)N2C(C(=O)O)=C(COC(C)=O)CS[C@H]12)c1csc(N)n1; experiment: as §5
Outline: as §6

[23] = tested on: CC(C)(O/N=C(\C(=O)N[C@@H]1C(=O)N2C(C(=O)[O-])=C(C[n+]3ccccc3)CS[C@H]12)c1csc(N)n1)C(=O)O; experiment: as §5
Outline: as §6

[24] = tested on: C[C@@H](O)[C@H]1C(=O)N2C(C(=O)O)=C(S[C@@H]3CN[C@H](C(=O)Nc4cccc(C(=O)O)c4)C3)[C@H](C)[C@H]12; experiment: as §5
Outline: as §6

[25] = tested on: CC1(C)S[C@@H]2[C@H](NC(=O)Cc3ccccc3)C(=O)N2[C@H]1C(=O)O; experiment: as §5
Outline: as §6

[26] = tested on: CO[C@@]1(NC(=O)Cc2cccs2)C(=O)N2C(C(=O)O)=C(COC(N)=O)CS[C@@H]21; experiment: (§7) Hydrolytic activity of beta-lactamase VIM-19 expressed in Escherichia coli TOP10 by spectrophotometry
Outline: as §6

[27] = tested on: C[C@@H](O)[C@H]1C(=O)N2C(C(=O)O)=C(S[C@@H]3CN[C@H](C(=O)N(C)C)C3)[C@H](C)[C@H]12; experiment: as §7
Outline: as §6

[28] = tested on: CCN1CCN(C(=O)N[C@@H](C(=O)N[C@@H]2C(=O)N3[C@@H]2SC(C)(C)[C@@H]3C(=O)O)c2ccccc2)C(=O)C1=O; experiment: as §7
Outline: as §6

[29] = tested on: CO/N=C(\C(=O)N[C@@H]1C(=O)N2C(C(=O)O)=C(COC(C)=O)CS[C@H]12)c1csc(N)n1; experiment: as §7
Outline: as §6

[30] = tested on: CC(C)(O/N=C(\C(=O)N[C@@H]1C(=O)N2C(C(=O)[O-])=C(C[n+]3ccccc3)CS[C@H]12)c1csc(N)n1)C(=O)O; experiment: as §7
Outline: as §6

[31] = tested on: C[C@@H](O)[C@H]1C(=O)N2C(C(=O)O)=C(S[C@@H]3CN[C@H](C(=O)Nc4cccc(C(=O)O)c4)C3)[C@H](C)[C@H]12; experiment: as §7
Outline: as §6

[32] = tested on: CC1(C)S[C@@H]2[C@H](NC(=O)Cc3ccccc3)C(=O)N2[C@H]1C(=O)O; experiment: as §7
Outline: as §6

Row | Molecule | MIC (Escherichia coli [1]) [µg/mL] | MIC (Escherichia coli [6]) [µg/mL] | MIC (Escherichia coli [8]) [µg/mL] | MIC (Escherichia coli [9]) [µg/mL] | MIC (Escherichia coli [11]) [µg/mL] | MIC (Escherichia coli [13]) [µg/mL] | MIC (Klebsiella pneumoniae [15]) [µg/mL] | MIC (Escherichia coli [16]) [µg/mL] | also measured
1 | CCN1CCN(C(=O)N[C@@H](C(=O)N[C@@H]2C(=O)N3[C@@H]2SC(C)(C)[C@@H]3C(=O)O)c2ccccc2)C(=O)C1=O [PIPERACILLIN] | 256 (≈ 495 µM) | 256 (≈ 495 µM) | 256 (≈ 495 µM) | 1 (≈ 1.93 µM) | > 512 | 256 (≈ 495 µM) | > 512 | 1 (≈ 1.93 µM) | MIC (Escherichia coli [2]): 1 µg/mL; MIC (Escherichia coli [3]): 256 µg/mL; MIC (Escherichia coli [4]): 256 µg/mL; MIC (Escherichia coli [5]): 256 µg/mL; MIC (Klebsiella pneumoniae [7]): > 512 µg/mL; MIC (Escherichia coli [10]): 1 µg/mL; MIC (Escherichia coli [12]): 256 µg/mL (≈ 495 µM); MIC (Escherichia coli [14]): 256 µg/mL; MIC (Escherichia coli [17]): > 512 µg/mL; MIC (Escherichia coli [18]): 256 µg/mL
2 | C[C@@H](O)[C@H]1C(=O)N2C(C(=O)O)=C(SCCNC=N)C[C@H]12 [IMIPENEM ANHYDROUS] |  |  | 4 (≈ 13.4 µM) |  |  |  | 8 (≈ 26.7 µM) |  | 
3 | CC1(C)S[C@@H]2[C@H](NC(=O)[C@H](C(=O)O)c3ccsc3)C(=O)N2[C@H]1C(=O)O [TICARCILLIN] |  | > 512 | > 512 | 4 (≈ 10.4 µM) | > 512 | > 512 | > 512 | 4 (≈ 10.4 µM) | 
4 | C[C@H]1[C@H](NC(=O)/C(=N\OC(C)(C)C(=O)O)c2csc(N)n2)C(=O)N1S(=O)(=O)O [AZTREONAM] | 0.12 (≈ 0.276 µM) |  |  |  | 4 (≈ 9.19 µM) |  |  |  | 
5 | C[C@@H](O)[C@H]1C(=O)N2C(C(=O)O)=C(S[C@@H]3CN[C@H](C(=O)N(C)C)C3)[C@H](C)[C@H]12 [MEROPENEM] | 0.25 (≈ 0.652 µM) | 1 (≈ 2.61 µM) | 0.5 (≈ 1.3 µM) | 0.016 (≈ 0.0417 µM) |  | 1 (≈ 2.61 µM) | 4 (≈ 10.4 µM) | 0.016 (≈ 0.0417 µM) | MIC (Escherichia coli [12]): 0.25 µg/mL (≈ 0.652 µM)
6 | Metallo-beta-lactamase VIM-19 (Escherichia coli) (from UniProt D2D9J0) |  |  |  |  |  |  |  |  | kcat/Km [19]: 500000 M⁻¹ s⁻¹; kcat/Km [20]: 2e+06 M⁻¹ s⁻¹; kcat/Km [21]: 4e+06 M⁻¹ s⁻¹; kcat/Km [22]: 3e+07 M⁻¹ s⁻¹; kcat/Km [23]: 20000 M⁻¹ s⁻¹; kcat/Km [24]: 100000 M⁻¹ s⁻¹; kcat/Km [25]: 5e+06 M⁻¹ s⁻¹; Km [26]: 60 µM; kcat [26]: 30 s⁻¹; Km [27]: 15 µM; kcat [28]: 860 s⁻¹; Km [29]: 30 µM; kcat [29]: 900 s⁻¹; Km [30]: > 1000 µM; kcat [30]: > 20 s⁻¹; Km [31]: 200 µM; kcat [31]: 15 s⁻¹; Km [32]: 300 µM; kcat [32]: 1300 s⁻¹
7 | CO/N=C(\C(=O)N[C@@H]1C(=O)N2C(C(=O)O)=C(COC(N)=O)CS[C@H]12)c1ccco1 [CEFUROXIME] |  | > 512 | > 512 | 4 (≈ 9.43 µM) | > 512 | > 512 | > 512 | 2 (≈ 4.71 µM) | 
